In ChEMBL document CHEMBL4138104, “Indole carboxylic acid esters of melampomagnolide B are potent anticancer agents against both hematological and solid tumor cells” (Eur J Med Chem, 2017):
Calls of active or inactive are those of the source. The calls are words filed in the database; no cut-off is given here.

How the values were obtained:
Assay type in all cases: functional
[1] = Cytotoxicity against human M9-ENL1 cells assessed as reduction in cell viability by trypan blue staining-based assay
Method in brief: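 M9-ENL1 AML cells (MLL-ENL-transduced human blood cells) plated at 10^6 cells/mL in alpha-MEM with 5% human plasma, 20% FBS, SCF, IL-3, IL-7 and FLT3. Drug diluted from DMSO stock into PBS, final DMSO ≤0.5%. After 24 h exposure, dead cells assessed by trypan blue and by flow cytometry (Annexin V/PI or Annexin V/7-AAD). Viability normalized to vehicle; EC50 from dose-response curves; triplicate.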

[2] = Potency index, ratio of melampomagnolide-B EC50 to compound EC50 for human M9-ENL1 cells
Method in brief: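 M9-ENL1 AML cells, derived by MLL-ENL transduction of human blood cells, were plated at 10^6 cells/mL in alpha-MEM with 5% human plasma, 20% FBS, SCF, IL-3, IL-7 and FLT3 ligand. Exposure was 24 h. Non-apoptotic (Annexin V/7-AAD double-negative) fraction was normalized to vehicle, in triplicate, to give EC50. PTL and MMB were run as reference controls.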

[3] = organism: Rattus norvegicus; assay: Inhibition of colony formation of rat 9LSF cells at 5 to 20 uM after 48 hrs by colony formation assay
Method in brief: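 9L-SF cells were seeded in 60 mm dishes to reach 50% confluence (6.65×10^4 cells/cm²) after 24 h. They were treated 48 h with drug serially diluted from DMSO stock (max 0.05% DMSO), then rinsed, trypsinized, counted and seeded in triplicate flasks for colonies. Lethally irradiated (25 Gy) feeders kept density at 2,000 cells/cm². Survival was normalized to control plating efficiency, with three experiments.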

Row | SMILES | EC50 [1] [nM] | Ratio IC50 [2] | inhibition [3]
1 | C=C1C(=O)O[C@@H]2[C@H]3O[C@]3(C)CC/C=C(/COC(=O)c3ccc4[nH]ccc4c3)CC[C@@H]12 | 3000 | 2 - 20 | –
2 | C=C1C(=O)O[C@H]2[C@H]1CC/C(CO)=C\CC[C@@]1(C)O[C@@H]21 | – | – | Active
3 | C=C1C(=O)O[C@@H]2[C@H]3O[C@]3(C)CC/C=C(/COC(=O)c3sc4ccccc4c3Cl)CC[C@@H]12 | 2100 | 2 - 20 | –
4 | O=C(O)c1cc2ccccc2[nH]1 | – | – | Active
5 | C=C1C(=O)O[C@@H]2[C@H]3O[C@]3(C)CC/C=C(/COC(=O)Cc3c(C)n(C(=O)c4ccc(Cl)cc4)c4ccc(OC)cc34)CC[C@@H]12 | 2700 | 2 - 20 | –
6 | C=C1C(=O)O[C@@H]2[C@H]3O[C@]3(C)CC/C=C(/COC(=O)c3ccc4cc[nH]c4c3)CC[C@@H]12 | 2500 | 2 - 20 | –
7 | C=C1C(=O)O[C@@H]2[C@H]3O[C@]3(C)CC/C=C(/COC(=O)Cc3c[nH]c4ccccc34)CC[C@@H]12 | 4000 | 2 - 20 | –
